The text below walks through data of ChEMBL document CHEMBL3272275, “Synthesis and antiinflammatory activity of some 1,2,3- and 1,2,4-triazolepropionic acids” (J Med Chem, 1978).

Structures are written as SMILES.

Data set [1] deals with Rattus norvegicus. The data set can be described thus: Antiinflammatory activity against carrageenan/Evans blue dye-induced pleural effusion rat model assessed as reduction in pleural fluid volume at 0.83 mmol/kg, po administered 1 hr prior challenge measured 6 hrs post challenge relative to control. The data set is classed as functional. More on the design: scale not given: the % may be the effect or the level left.

The subject of data set [2] is Rattus norvegicus. The data set can be described thus: Antiinflammatory activity in Freund's adjuvant-induced Lewis rat arthritis model assessed as reduction of paw volume at 72 mg/kg, po qd administered on day 0 to day 21 of adjuvant challenge measured on day 7 by plethysmometry relative to control. The data set is classed as functional. More on the design: scale not given: the % may be the effect or the level left.

The test system of data set [3] is Rattus norvegicus. The data set can be described thus: Antiinflammatory activity in Freund's adjuvant-induced Lewis rat arthritis model assessed as reduction of paw volume at 72 mg/kg, po qd administered on day 0 to day 21 of adjuvant challenge measured on day 21 by plethysmometry relative to control. The data set is classed as functional. More on the design: scale not given: the % may be the effect or the level left. An outline of the steps: (§1)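 Male Lewis rats (125-150 g) given an intradermal injection of 0.05 mL of 0.65% Mycobacterium tuberculosis suspension in Freund's adjuvant into the right hind plantar surface on day 0. Negative controls received mineral oil only. Dosing once daily by gavage, groups of six, days 0-21. Injected and uninjected hind-foot volume change over days 0-21 measured plethysmographically. Value is percent reduction relative to controls.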

Data set [4] has as its system Rattus norvegicus. The data set is described as follows: […] in Freund's adjuvant-induced Lewis rat arthritis model assessed as reduction of uninjected paw volume at 72 mg/kg, po qd administered on day 0 to day 21 of adjuvant challenge measured on day 21 by plethysmometry relative to control. The following applies: in vivo. Details: dose 72 mg/kg, route oral; scale not given: the % may be the effect or the level left. The data set is classed as organism-based. An outline of the steps: as §1

Data set [5] deals with Rattus norvegicus. The data set can be described thus: Antiinflammatory activity against carrageenan/Evans blue dye-induced pleural effusion rat model assessed as reduction in pleural fluid volume at 0.4 mmol/kg, po administered 1 hr prior challenge measured 6 hrs post challenge relative to control. Details: scale not given: the % may be the effect or the level left. The data set is classed as functional. In short, it runs like this:
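Oral dosing at 0.4 mmol/kg to groups of six rats, 1 h before intrapleural carrageenan plus Evans blue dye. Rats killed 6 h after the irritants and pleural fluid volume measured. Value is percent reduction in fluid volume relative to untreated controls.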

The test system of data set [6] is Rattus norvegicus. The data set is described as follows: Antiinflammatory activity in Freund's adjuvant-induced Lewis rat arthritis model assessed as reduction of paw volume at 0.2 mmol/kg, po qd administered on day 0 to day 21 of adjuvant challenge measured on day 7 by plethysmometry relative to control. The data set is classed as functional. Details: scale not given: the % may be the effect or the level left.

The test system of data set [7] is Rattus norvegicus. The data set is described as follows: Antiinflammatory activity in Freund's adjuvant-induced Lewis rat arthritis model assessed as reduction of paw volume at 0.2 mmol/kg, po qd administered on day 0 to day 21 of adjuvant challenge measured on day 21 by plethysmometry relative to control. The data set is classed as functional. Details: scale not given: the % may be the effect or the level left. An outline of the steps:
as §1

The subject of data set [8] is Rattus norvegicus. The data set is described as follows: […] in Freund's adjuvant-induced Lewis rat arthritis model assessed as reduction of uninjected paw volume at 0.2 mmol/kg, po qd administered on day 0 to day 21 of adjuvant challenge measured on day 21 by plethysmometry relative to control. The data set is classed as organism-based. More on the design: scale not given: the % may be the effect or the level left. The following applies: in vivo. In short, it runs like this: as §1

For data set [9], the system named is Rattus norvegicus. The data set can be described thus: Antiinflammatory activity against carrageenan/Evans blue dye-induced pleural effusion rat model assessed as reduction in pleural fluid volume at 0.4 mmol/kg, po administered 1 hr prior challenge measured 6 hrs post challenge relative to phenylbutazone. The data set is classed as functional.

Take `CC(=O)Oc1ccccc1C(=O)O` [ASPIRIN]: the Activity is reported as 29% in the data set with Rattus norvegicus [1], 37% in the data set on Rattus norvegicus [2], 5% in the data set on Rattus norvegicus [3] and -11% in the data set on Rattus norvegicus [4].

With `O=C(O)/C=C/c1cnn(-c2ccccc2)n1`, the Activity in the data set with Rattus norvegicus [5] amounted to 13%; with Rattus norvegicus [6], 14%; in the data set on Rattus norvegicus [7] it was 20%; with Rattus norvegicus [8], 42%.

`Cc1cccc(-c2ncn(CCC(=O)O)n2)c1`: the Activity is recorded as -3.2% in the data set with Rattus norvegicus [5], -5.1% with Rattus norvegicus [6], 7.1% in the data set with Rattus norvegicus [7] and 50% in the data set with Rattus norvegicus [8].

On to `O=C(O)/C=C/c1cnn(-c2cccc(Br)c2)n1`, for which the Activity was 20% in the data set on Rattus norvegicus [5], 12% in the data set with Rattus norvegicus [6], 14% in the data set on Rattus norvegicus [7] and 16% in the data set on Rattus norvegicus [8].

Turning to `O=C(O)CCn1cc(-c2ccccc2)nn1`, the Activity is recorded as 0% in the data set with Rattus norvegicus [5], 8.9% in the data set on Rattus norvegicus [6], 2.2% in the data set with Rattus norvegicus [7] and -12% in the data set on Rattus norvegicus [8].

For `O=C(O)CCn1ncc(-c2ccccc2)n1`, the Activity in the data set with Rattus norvegicus [5] is reported as 42%; with Rattus norvegicus [6], 36%; in the data set with Rattus norvegicus [7], 57%; with Rattus norvegicus [8] it was 63%.

On to `CCOc1cccc(-c2cn(CCC(=O)O)nn2)c1`, for which the Activity in the data set on Rattus norvegicus [5] is 0.6%; in the data set on Rattus norvegicus [6], 0.4%; in the data set on Rattus norvegicus [7], -9%; in the data set with Rattus norvegicus [8] it was -28%.

On to `O=C(O)CCn1ncc(-c2cccc(Br)c2)n1`, for which the Activity in the data set with Rattus norvegicus [5] came to 29%; in the data set on Rattus norvegicus [6], 19%; in the data set on Rattus norvegicus [7] it was 30%; in the data set on Rattus norvegicus [8] it was 25%.

On to `O=C(O)CCn1cc(-c2cccc(Cl)c2)nn1`, for which the Activity in the data set with Rattus norvegicus [5] is given as -1.4%; with Rattus norvegicus [6], -1.1%; with Rattus norvegicus [7], 3.5%; with Rattus norvegicus [8], -8.2%.

`Cc1cccc(-c2cnn(CCC(=O)O)n2)c1`: the Activity in the data set on Rattus norvegicus [5] is recorded as -1.3%; with Rattus norvegicus [6], 13%; with Rattus norvegicus [7] it was 4.5%; in the data set with Rattus norvegicus [8], 9.6%.

On to `O=C(O)CCn1ncc(-c2cc(Cl)cc(Cl)c2)n1`, for which the Activity with Rattus norvegicus [5] came out at 0%; with Rattus norvegicus [6] it was 35%; in the data set on Rattus norvegicus [7] it was 33%; in the data set on Rattus norvegicus [8], 38%.

Turning to `O=C(O)CCc1nc(-c2cccc(Br)c2)n[nH]1`, the Activity in the data set with Rattus norvegicus [5] is given as -9%; with Rattus norvegicus [6] it was -13%; in the data set on Rattus norvegicus [7] it was -1.2%; in the data set with Rattus norvegicus [8], 30%.

Regarding `O=C(O)CCn1cnc(-c2cccc(Br)c2)n1`, the Activity was determined as 8.9% in the data set on Rattus norvegicus [5], 6.2% in the data set on Rattus norvegicus [6], 0.1% with Rattus norvegicus [7] and 16% in the data set with Rattus norvegicus [8].

`O=C(O)CCc1cnn(-c2cccc(Br)c2)n1`: the Activity turned out to be 14% in the data set with Rattus norvegicus [5], 14% with Rattus norvegicus [6], 35% in the data set with Rattus norvegicus [7] and 39% in the data set with Rattus norvegicus [8].

As to `O=C(O)CCc1ncn(-c2cc(Cl)cc(Cl)c2)n1`, the Activity worked out at 5.2% in the data set with Rattus norvegicus [5], 23% in the data set with Rattus norvegicus [6], 30% in the data set with Rattus norvegicus [7] and 71% in the data set on Rattus norvegicus [8].

`O=C(O)CCn1cc(-c2cccnc2)nn1`: the Activity is listed as 5.1% in the data set with Rattus norvegicus [5], 9.3% with Rattus norvegicus [6], 18% in the data set with Rattus norvegicus [7] and -30% with Rattus norvegicus [8].

On to `O=C(O)CCn1nnc(-c2ccccc2)n1`, for which the “fold change (FC)” value in the data set on Rattus norvegicus [9] is listed as 0.9.

On to `Cc1cccc(-c2ncn(CC(=O)O)n2)c1`, for which the Activity is 3% with Rattus norvegicus [5], 0.2% in the data set on Rattus norvegicus [6], -6% with Rattus norvegicus [7] and -13% with Rattus norvegicus [8].

Take `O=C(O)CCn1cnc(-c2cccc(Cl)c2)n1`: the Activity with Rattus norvegicus [5] is reported as 1.1%; with Rattus norvegicus [6] it was 3%; in the data set with Rattus norvegicus [7], 11%; with Rattus norvegicus [8], 14%.

On to `CC(=O)Nc1cccc(-c2cnn(CCC(=O)O)n2)c1`, for which the Activity was -3.2% in the data set on Rattus norvegicus [5], 8.1% with Rattus norvegicus [6], -0.1% in the data set with Rattus norvegicus [7] and -24% in the data set with Rattus norvegicus [8].

Regarding `O=C(O)CCc1cn(-c2ccccc2)nn1`, the Activity in the data set on Rattus norvegicus [5] is listed as 1.6%; in the data set with Rattus norvegicus [6], 2.3%; in the data set with Rattus norvegicus [7], -1.6%; in the data set on Rattus norvegicus [8] it was -3.2%.

Regarding `CC(=O)Nc1cccc(-c2cn(CCC(=O)O)nn2)c1`, the Activity in the data set with Rattus norvegicus [5] is 9.9%; in the data set on Rattus norvegicus [6] it was 1.7%; in the data set with Rattus norvegicus [7], 20%; with Rattus norvegicus [8] it was -19%.

On to `O=C(O)CCc1cn(-c2cccc(Cl)c2)nn1`, for which the Activity was 10% in the data set on Rattus norvegicus [5], 10% with Rattus norvegicus [6], -4.9% in the data set on Rattus norvegicus [7] and 21% with Rattus norvegicus [8].

`O=C(O)CCc1cn(-c2cccc(F)c2)nn1`: the Activity in the data set on Rattus norvegicus [5] is reported as -4.1%; in the data set with Rattus norvegicus [6], 22%; in the data set with Rattus norvegicus [7], -2.4%; in the data set on Rattus norvegicus [8] it was -2%.

For the molecule `O=C(O)CCn1nc(-c2ccccc2)c(-c2ccccc2)n1`, the Activity in the data set with Rattus norvegicus [5] was found to be 26%; with Rattus norvegicus [6] it was 21%; in the data set with Rattus norvegicus [7], 23%; in the data set with Rattus norvegicus [8], 34%.
